# Source: ChEMBL document CHEMBL2390836, “Synthesis and antitumor activities of naturally occurring oleanolic acid triterpenoid saponins and their derivatives” (Eur J Med Chem, 2013)
# What was measured:
# Assay type in all cases: functional, cell-based
# [1] = test system: A549; assay: Cytotoxicity against human A549 cells after 72 hrs by sulforhodamine B assay; conditions: A549, 72 h
# Summary of the method: (§1)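 Cells seeded in 96-well plates and exposed in triplicate to a concentration gradient at 37 °C for 72 h. Total protein staining with sulforhodamine B was the read-out. IC50 was calculated by the Logit method from at least three independent experiments.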
# [2] = test system: A-375; assay: Cytotoxicity against human A375 cells after 72 hrs by sulforhodamine B assay; conditions: A-375, 72 h; summary of the method: as §1
# [3] = test system: HL-60; assay: Cytotoxicity against human HL60 cells after 72 hrs by MTT assay; conditions: HL-60, 72 h
# Summary of the method: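 HL-60 human promyelocytic leukemia cells were plated in 96 wells and treated in triplicate with graded concentrations at 37 °C for 72 h. Viability was read by MTT reduction. IC50 was obtained by the Logit method from at least three independent experiments.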
smiles,measurement,setting,value
CC[C@@]1(O)C(=O)OCc2c1cc1n(c2=O)Cc2cc3cc(O)ccc3nc2-1 [HYDROXYCAMPTOTHECIN],IC50,[1],0.56 µM
same,IC50,[2],0.15 µM
same,IC50,[3],0.25 µM
C[C@@H]1O[C@@H](O[C@H]2[C@H](O[C@H]3CC[C@]4(C)[C@H]5CC=C6[C@@H]7CC(C)(C)CC[C@]7(C(=O)O)CC[C@@]6(C)[C@]5(C)CC[C@H]4C3(C)C)OC[C@H](O)[C@@H]2O)[C@H](O)[C@H](O[C@@H]2OC[C@@H](O[C@@H]3O[C@H](CO)[C@@H](O)[C@H](O)[C@H]3O)[C@H](O)[C@H]2O)[C@H]1O,IC50,[1],> 20 µM
same,IC50,[2],22.1 µM
same,IC50,[3],4.2 µM
C[C@@H]1O[C@@H](O[C@H]2[C@H](O[C@H]3CC[C@]4(C)[C@H]5CC=C6[C@@H]7CC(C)(C)CC[C@]7(C(=O)O)CC[C@@]6(C)[C@]5(C)CC[C@H]4C3(C)C)O[C@H](CO)[C@@H](O)[C@@H]2O)[C@H](O)[C@H](O)[C@H]1O,IC50,[1],23.5 µM
same,IC50,[2],11.6 µM
same,IC50,[3],12.9 µM
C[C@@H]1O[C@@H](O[C@H]2[C@H](O[C@H]3CC[C@]4(C)[C@H]5CC=C6[C@@H]7CC(C)(C)CC[C@]7(C(=O)O[C@@H]7O[C@H](CO[C@@H]8O[C@H](CO)[C@@H](O[C@@H]9O[C@@H](C)[C@H](O)[C@@H](O)[C@H]9O)[C@H](O)[C@H]8O)[C@@H](O)[C@H](O)[C@H]7O)CC[C@@]6(C)[C@]5(C)CC[C@H]4C3(C)C)OC[C@@H](O)[C@@H]2O)[C@H](O)[C@H](O)[C@H]1O,IC50,[1],10.5 µM
same,IC50,[2],7.3 µM
same,IC50,[3],3.2 µM
C[C@@H]1O[C@@H](O[C@H]2[C@H](O)[C@@H](O)[C@H](OC[C@H]3O[C@@H](OC(=O)[C@]45CCC(C)(C)C[C@H]4C4=CC[C@@H]6[C@@]7(C)CC[C@H](O[C@@H]8OC[C@@H](O)[C@H](O)[C@H]8O)C(C)(C)[C@@H]7CC[C@@]6(C)[C@]4(C)CC5)[C@H](O)[C@@H](O)[C@@H]3O)O[C@@H]2CO)[C@H](O)[C@H](O)[C@H]1O,IC50,[1],11.9 µM
same,IC50,[2],13.5 µM
same,IC50,[3],5.7 µM
C[C@@H]1O[C@@H](O[C@H]2[C@H](O[C@H]3CC[C@]4(C)[C@H]5CC=C6[C@@H]7CC(C)(C)CC[C@]7(C(=O)O[C@@H]7O[C@H](CO[C@@H]8O[C@H](CO)[C@@H](O)[C@H](O)[C@H]8O)[C@@H](O)[C@H](O)[C@H]7O)CC[C@@]6(C)[C@]5(C)CC[C@H]4C3(C)C)OC[C@@H](O)[C@@H]2O)[C@H](O)[C@H](O[C@@H]2O[C@H](CO)[C@@H](O)[C@H](O)[C@H]2O)[C@H]1O,IC50,[1],> 20 µM
same,IC50,[2],> 20 µM
same,IC50,[3],> 20 µM
C[C@@H]1O[C@@H](O[C@H]2[C@@H](O)[C@@H](CO)O[C@@H](O[C@H]3CC[C@]4(C)[C@H]5CC=C6[C@@H]7CC(C)(C)CC[C@]7(C(=O)O)CC[C@@]6(C)[C@]5(C)CC[C@H]4C3(C)C)[C@@H]2O)[C@H](O)[C@H](O)[C@H]1O,IC50,[1],15.2 µM
same,IC50,[2],15.4 µM
same,IC50,[3],> 20 µM
C[C@@H]1O[C@@H](O[C@H]2[C@H]3OC(c4ccccc4)OC[C@H]3O[C@@H](O[C@H]3CC[C@]4(C)[C@H]5CC=C6[C@@H]7CC(C)(C)CC[C@]7(C(=O)O)CC[C@@]6(C)[C@]5(C)CC[C@H]4C3(C)C)[C@@H]2O[C@@H]2O[C@@H](C)[C@H](O)[C@@H](O)[C@H]2O)[C@H](O)[C@H](O)[C@H]1O (some centres undefined),IC50,[1],> 20 µM
same,IC50,[2],> 20 µM
same,IC50,[3],> 20 µM
C[C@@H]1O[C@@H](O[C@H]2[C@H](O[C@H]3CC[C@]4(C)[C@H]5CC=C6[C@@H]7CC(C)(C)CC[C@]7(C(=O)O[C@@H]7O[C@H](CO[C@@H]8O[C@H](CO)[C@@H](O)[C@H](O)[C@H]8O)[C@@H](O)[C@H](O)[C@H]7O)CC[C@@]6(C)[C@]5(C)CC[C@H]4C3(C)C)OC[C@@H](O)[C@@H]2O)[C@H](O)[C@H](O[C@@H]2OC[C@@H](O)[C@H](O)[C@H]2O)[C@H]1O,IC50,[1],> 20 µM
same,IC50,[2],> 20 µM
same,IC50,[3],> 20 µM
C[C@@H]1O[C@@H](O[C@H]2[C@H](O[C@H]3CC[C@]4(C)[C@H]5CC=C6[C@@H]7CC(C)(C)CC[C@]7(C(=O)O)CC[C@@]6(C)[C@]5(C)CC[C@H]4C3(C)C)OC[C@H](O)[C@@H]2O)[C@H](O)[C@H](O[C@@H]2O[C@H](CO)[C@@H](O)[C@H](O)[C@H]2O)[C@H]1O,IC50,[1],16.7 µM
same,IC50,[2],12.1 µM
same,IC50,[3],6.1 µM
C[C@@H]1O[C@@H](O[C@H]2[C@H](O[C@H]3CC[C@]4(C)[C@H]5CC=C6[C@@H]7CC(C)(C)CC[C@]7(C(=O)O)CC[C@@]6(C)[C@]5(C)CC[C@H]4C3(C)C)O[C@H](CO)[C@H](O)[C@@H]2O)[C@H](O)[C@H](O)[C@H]1O,IC50,[1],12.4 µM
same,IC50,[2],5.1 µM
same,IC50,[3],2.5 µM
COc1cccc2c1C(=O)c1c(O)c3c(c(O)c1C2=O)C[C@@](O)(C(=O)CO)C[C@@H]3O[C@H]1C[C@H](N)[C@H](O)[C@H](C)O1 [DOXORUBICIN],IC50,[1],0.56 µM
same,IC50,[2],0.75 µM
same,IC50,[3],0.9 µM
C[C@@H]1O[C@@H](O[C@H]2[C@@H](O[C@H]3CC[C@]4(C)[C@H]5CC=C6[C@@H]7CC(C)(C)CC[C@]7(C(=O)O)CC[C@@]6(C)[C@]5(C)CC[C@H]4C3(C)C)OC[C@H](O)[C@@H]2O)[C@H](O)[C@H](O)[C@H]1O,IC50,[1],> 20 µM
same,IC50,[2],> 20 µM
same,IC50,[3],> 20 µM
C[C@@H]1O[C@@H](O[C@H]2[C@H](O[C@H]3CC[C@]4(C)[C@H]5CC=C6[C@@H]7CC(C)(C)CC[C@]7(C(=O)O)CC[C@@]6(C)[C@]5(C)CC[C@H]4C3(C)C)OC[C@H](O)[C@@H]2O)[C@H](O)[C@H](O[C@@H]2O[C@H](CO)[C@@H](O[C@@H]3O[C@H](CO)[C@@H](O)[C@H](O)[C@H]3O)[C@H](O)[C@H]2O)[C@H]1O,IC50,[1],7.9 µM
same,IC50,[2],5.9 µM
same,IC50,[3],3.5 µM
CC1(C)CC[C@]2(C(=O)O)CC[C@]3(C)C(=CC[C@@H]4[C@@]5(C)CC[C@H](O[C@@H]6O[C@H](CO)[C@@H](O)[C@H](O)[C@H]6O[C@@H]6O[C@H](CO)[C@@H](O)[C@H](O)[C@H]6O)C(C)(C)[C@@H]5CC[C@]43C)[C@@H]2C1 [ACUTOSIDE A],IC50,[1],15.3 µM
same,IC50,[2],10.3 µM
same,IC50,[3],12.5 µM
C[C@@H]1O[C@@H](O[C@H]2[C@H](O[C@H]3CC[C@]4(C)[C@H]5CC=C6[C@@H]7CC(C)(C)CC[C@]7(C(=O)O)CC[C@@]6(C)[C@]5(C)CC[C@H]4C3(C)C)OC[C@H](O)[C@@H]2O)[C@H](O)[C@H](O)[C@H]1O,IC50,[1],15.8 µM
same,IC50,[2],8.4 µM
same,IC50,[3],9.2 µM
C[C@@H]1O[C@@H](O[C@H]2[C@H](O[C@H]3CC[C@]4(C)[C@H]5CC=C6[C@@H]7CC(C)(C)CC[C@]7(C(=O)O)CC[C@@]6(C)[C@]5(C)CC[C@H]4C3(C)C)OC[C@@H](O)[C@@H]2O)[C@H](O)[C@H](O[C@@H]2O[C@H](CO)[C@@H](O[C@@H]3O[C@H](CO)[C@@H](O)[C@H](O)[C@H]3O)[C@H](O)[C@H]2O)[C@H]1O,IC50,[1],7.8 µM
same,IC50,[2],6.1 µM
same,IC50,[3],2.5 µM
C[C@@H]1O[C@@H](O[C@@H]2[C@@H](O)[C@H](C)O[C@@H](O[C@H]3[C@H](O[C@H]4CC[C@]5(C)[C@H]6CC=C7[C@@H]8CC(C)(C)CC[C@]8(C(=O)O)CC[C@@]7(C)[C@]6(C)CC[C@H]5C4(C)C)OC[C@@H](O)[C@@H]3O)[C@@H]2O)[C@H](O)[C@H](O)[C@H]1O,IC50,[1],16.2 µM
same,IC50,[2],8.4 µM
same,IC50,[3],9.3 µM
C[C@@H]1O[C@@H](O[C@H]2[C@H](O[C@H]3CC[C@]4(C)[C@H]5CC=C6[C@@H]7CC(C)(C)CC[C@]7(C(=O)O)CC[C@@]6(C)[C@]5(C)CC[C@H]4C3(C)C)OC[C@H](O[C@@H]3O[C@H](CO)[C@@H](O)[C@H](O)[C@H]3O)[C@@H]2O)[C@H](O)[C@H](O[C@@H]2O[C@H](CO)[C@@H](O[C@@H]3O[C@H](CO)[C@@H](O)[C@H](O)[C@H]3O)[C@H](O)[C@H]2O)[C@H]1O,IC50,[1],6.2 µM
same,IC50,[2],3.5 µM
same,IC50,[3],3.1 µM
C[C@@H]1O[C@@H](O[C@H]2[C@H](O[C@H]3CC[C@]4(C)[C@H]5CC=C6[C@@H]7CC(C)(C)CC[C@]7(C(=O)O)CC[C@@]6(C)[C@]5(C)CC[C@H]4C3(C)C)OC[C@@H](O)[C@@H]2O)[C@H](O)[C@H](O[C@@H]2O[C@H](CO)[C@@H](O)[C@H](O)[C@H]2O)[C@H]1O,IC50,[1],14.7 µM
same,IC50,[2],5.5 µM
same,IC50,[3],4.6 µM
C[C@@H]1O[C@@H](O[C@H]2[C@H](O[C@H]3CC[C@]4(C)[C@H]5CC=C6[C@@H]7CC(C)(C)CC[C@]7(C(=O)O[C@@H]7O[C@H](CO[C@@H]8O[C@H](CO)[C@@H](O)[C@H](O)[C@H]8O)[C@@H](O)[C@H](O)[C@H]7O)CC[C@@]6(C)[C@]5(C)CC[C@H]4C3(C)C)OC[C@@H](O)[C@@H]2O)[C@H](O)[C@H](O[C@@H]2O[C@H](CO)[C@@H](O[C@@H]3O[C@H](CO)[C@@H](O)[C@H](O)[C@H]3O)[C@H](O)[C@H]2O)[C@H]1O,IC50,[1],> 20 µM
same,IC50,[2],> 20 µM
same,IC50,[3],> 20 µM
C[C@@H]1O[C@@H](O[C@H]2[C@H](O[C@H]3CC[C@]4(C)[C@H]5CC=C6[C@@H]7CC(C)(C)CC[C@]7(C(=O)O)CC[C@@]6(C)[C@]5(C)CC[C@H]4C3(C)C)OC[C@@H](O)[C@@H]2O)[C@H](O)[C@H](O)[C@H]1O,IC50,[1],10.7 µM
same,IC50,[2],5 µM
same,IC50,[3],3.6 µM
C[C@@H]1O[C@H](O[C@H]2[C@H](O[C@H]3CC[C@]4(C)[C@H]5CC=C6[C@@H]7CC(C)(C)CC[C@]7(C(=O)O)CC[C@@]6(C)[C@]5(C)CC[C@H]4C3(C)C)OC[C@H](O)[C@@H]2O)[C@H](O)[C@H](O)[C@H]1O,IC50,[1],17.5 µM
same,IC50,[2],7.7 µM
same,IC50,[3],4.2 µM
